Reference: PubChem BioAssay AID602268 (Broad Institute, 2012)
Where “and” joins values, the source holds several entries; their conditions need not be identical. Identical values can stand only once. Calls of active or inactive are those of the source.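 The calls were made as follows: active = compounds lowering reporter light with a fitted half-maximal dose no more than twice the top dose tested; inconclusive = flat curve at 30 to 70% inhibition, or poor fit; inactive = the rest.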

Key:
[1] = test system: NIH3T3-HGL HSE-luciferase, MG132-induced, luminescence 8 h; assay: decrease of HSF-1-responsive luciferase luminescence – cell-based, NIH3T3, dry powder samples, dose response (AID 602268)
Procedure, shortened: (§1)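 Assay system: NIH3T3-HGL mouse fibroblasts with heat shock element-driven eGFP–firefly luciferase / Quantity: 4,000 cells per well / Buffer or medium: Opti-MEM with 2.5% FBS / Also added: MG132 proteasome inhibitor stressor, 2.5 µM final / Incubation: cells 24 h, compound 30 min, then MG132 8 h / Technique: luciferase luminescence, Steady-Glo reagent / Controls: Didemnin B 400 nM as positive control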

[2] = as above; conditions: NIH3T3-HGL HSE-luciferase, MG132-induced, luminescence 8 h; at 26 µM (top of the series)
Procedure, shortened: as §1

CC1=NNC(=O)/C1=C\c1cn(-c2ccccc2)nc1-c1ccc(Cl)cc1
AC50 [1]: 1460 nM

O=C(CCl)N1CCCC1c1ccc2c(c1)OCCO2 (stereo not given)
AC50 [1]: 949 nM

CCc1ccc(NC(=O)C2C3CCC(O3)C2C(=O)O)cc1 (stereo not given)
activity change, negative = inhibition [2]: 7.59% (inactive) and -9.7% (inactive)

Oc1ccc(Br)cc1/C=N/Nc1ccccn1
AC50 [1]: 1720 nM

O=C1C=C(NCCN2CCOCC2)C(=O)c2cnccc21
AC50 [1]: 2370 nM
